Several values for one entry are separate records, joined by “and”; a condition that tells them apart may be missing. Equal values may be shown once. Read-outs that look alike come from different tables or passages of the source.

Broadly, the Tmax is the time at which the peak concentration occurs. A word on the AUC(0-t): it is the area under the concentration-time curve up to a stated or last time point. What is called half-life is the time in which the quantity being followed falls by half.

Data set [1] can be described thus: Tem pharmacokinetics in whole blood. The following applies: for AUC(0-t): 0 to 24 hours post dose. The class given is in vivo, human.
For data set [2] the following is noted: cited from earlier work; for median Cmax: children.
The subject of data set [3] is children and adolescents with refractory solid tumors. Nature of the data set: Phase I dose escalation of Tem in combination with VPA: toxicity. It is filed as in vivo.
In data set [4] the test system is pediatric patients with recurrent/refractory solid tumors. The conditions noted are these: cited from earlier work.
Data set [5] relates to histone acetylation. The conditions noted are these: cited from earlier work.
Data set [6] is described as follows: VPA serum/plasma levels during treatment. The class given is in vivo, human.
Data set [7] concerns acetylated H4. The following applies: phase I study of VPA alone, half of the subjects; cited from earlier work.
Data set [8] relates to HDAC activity in PBMC. Nature of the data set: Histone H4 acetylation in peripheral blood mononuclear cells. The conditions noted are these: data from subject 6, VPA with Tem. The class given is in vivo, human. An outline of the steps: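 PBMC isolated on Ficoll and stored at −80 C. Extracts normalized to cell number were run on SDS-PAGE and blotted with rabbit anti-tetra-acetyl H4 (1:2000) and anti-pan-H4 (1:1000). Scanned blots were quantified.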

As for `CO[C@H]1C[C@@H]2CC[C@@H](C)[C@@](O)(O2)C(=O)C(=O)N2CCCC[C@H]2C(=O)O[C@H]([C@H](C)C[C@@H]2CC[C@@H](OC(=O)C(C)(CO)CO)[C@H](OC)C2)CC(=O)[C@H](C)/C=C(\C)[C@@H](O)[C@@H](OC)C(=O)[C@H](C)C[C@H](C)/C=C/C=C/C=C/1C` [Tem, Temsirolimus], in data set [1] (Tem 60 mg/m^2 dose level with VPA, both cycles), the “Peak Tem levels, range over patients” value is given as 757–1,220 ng/mL. Further, the time of peak concentration (Tmax) worked out at 30 min in data set [1] (cycle 5, Tem 35 mg/m^2 IV weekly with VPA, median, N = 2) and 39.6 min in data set [1] (human, whole blood, iv, 35 mg/m^2). Moreover, the area under the curve AUC(0-t) turned out to be 7550 ng·h/mL in data set [1] (human, whole blood, iv, 35 mg/m^2, AUClast, cycle 1, Tem 35 mg/m^2 IV weekly with VPA, median, N = 3) and 8330 ng·h/mL in data set [1] (human, whole blood, iv, 60 mg/m^2, AUClast, cycle 1, Tem 60 mg/m^2 IV weekly with VPA, median, N = 2). The same compound showed a half-life in data set [1] (human, whole blood, iv, T1/2, cycle 5, Tem 60 mg/m^2 IV weekly with VPA, N = 1) of 504 min. In addition, the figures for the “median Cmax” value in data set [2] (Tem 25 mg/m^2 without VPA) and in data set [2] (Tem 75 mg/m^2 without VPA) were 448 ng/mL and 442 ng/mL, respectively. Further, the “Peak Tem levels, range” value in data set [2] (children who had received 75 mg/m^2 Tem without VPA) was 369 to 630 ng/mL. In addition, the “tolerable dose of Tem with VPA” value in data set [3] (IV weekly with VPA PO TID) is 35 mg/m^2/week. Moreover, in data set [3] (IV weekly, VPA doses dropped using fatigue as endpoint), the “MTD of Tem in combination with VPA” value amounted to 35 mg/m2/wk. In addition, the “dose of Tem well tolerated / likely MTD when combined with VPA” value in data set [3] (IV weekly, only 3 patients treated at this dose) was determined as 35 mg/m^2. Also, the “mucositis at the lower dose” value in data set [3] (human, in vivo) is “mucositis limited to grade 1 or 2, with the exception of one subject with grade 3”. Besides, the “MTD of Tem as single agent” value in data set [4] (pediatric study) is given as “more than 150 mg/m^2 IV/week”. The “MTD of Tem alone” value in data set [4] (phase I pediatric study) is on record as 150 mg/m^2.

Turning to `CCCC(CCC)C(=O)O` [VPA, Valproic Acid], the “VPA levels needed before acetylation is significantly affected” value in data set [5] is on record as “greater than 100 mcg/mL”. In data set [6] (human, plasma, oral), this compound displayed a concentration at 24 h of 52 µg/mL. The “VPA level at grade 2 thrombocytopenia” value in data set [6] (one patient, resolved after holding VPA for 3 days) was found to be 56 µg/mL. Also, the VPA range in data set [6] (patient 1, Tem 60 mg/m^2) was 26–72 (NA) mcg/mL; in data set [6] (patient 2, Tem 60 mg/m^2) it was 78 to 112 µg/mL; in data set [6] (patient 3, Tem 60 mg/m^2) it was less than 10 to 91 µg/mL; in data set [6] (patient 4, Tem 35 mg/m^2), 68 to 108 µg/mL; in data set [6] (patient 5, Tem 35 mg/m^2), 13 to 87 µg/mL; in data set [6] (patient 6, Tem 35 mg/m^2) it was 22 to 78 µg/mL. The “VPA level at time of grade 3 toxicity” value in data set [6] (patient 2, Tem 60 mg/m^2) was 85 µg/mL and 112 µg/mL; in data set [6] (patient 3, Tem 60 mg/m^2) it was 91 µg/mL; in data set [6] (patient 4, Tem 35 mg/m^2), 108 µg/mL; in data set [6] (patient 5, Tem 35 mg/m^2) it was 87 µg/mL; in data set [6] (patient 6, Tem 35 mg/m^2), 78 µg/mL. Moreover, the “VPA level at the time of maximum symptoms (grade 3 bilateral plantar pain)” value in data set [6] (subject #5, beginning of 4th month of treatment) was 87 µg/mL. For the same compound, the “VPA levels associated with increased acetylated H4” value in data set [7] was 55 to 100 µg/mL. In addition, in data set [8], the “VPA plasma levels required to inhibit HDAC activity in PBMC” value was greater than 70 µg/dL. Further, in data set [3] (Tem plus VPA), the “VPA levels with which toxicity seemed to correlate” value was greater than 75 µg/mL. The “fatigue attributed to VPA” value in data set [3] (in vivo) is “dose-limiting fatigue”.

The record behind these values is publication PMC4005002 (Anti-cancer drugs, 2013).
